Assay outcomes as filed in PubChem BioAssay.
Shown are actives, neighbours in structure and some others; about 3.5% of the full set was active somewhere.
MrgX1 agonist = agonists of human MrgX1 receptor, primary screen, HEK293 cells, Fluo-4 calcium flux | Fluo-4 calcium fluorescence, agonist mode; hits give high values | B-score at 10 µM | Mas-related G-protein coupled receptor member X1 (Homo sapiens), Q96LB2 | 310,000 compounds, 0.44% hits | AID 588627, 2011;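 active = calcium response B-score plate-corrected fluorescence ratio at least 3 library SD, with starting fluorescence B-score inside 5 SD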
Target sequence (Q96LB2 whole entry, looked up): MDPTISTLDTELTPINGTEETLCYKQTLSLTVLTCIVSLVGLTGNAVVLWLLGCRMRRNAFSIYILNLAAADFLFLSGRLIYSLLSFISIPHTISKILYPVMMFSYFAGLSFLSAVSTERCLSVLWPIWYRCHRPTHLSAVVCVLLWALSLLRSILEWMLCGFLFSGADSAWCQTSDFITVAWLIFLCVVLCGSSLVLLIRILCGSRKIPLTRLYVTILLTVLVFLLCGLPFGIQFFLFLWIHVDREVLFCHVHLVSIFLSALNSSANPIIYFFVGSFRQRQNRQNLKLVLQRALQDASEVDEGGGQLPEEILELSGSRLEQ
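Material: MrgX1-expressing HEK293 cells; input: 15,000 cells per well; doses: test compound given as first of three sequential additions; schedule: overnight plating before 1 h dye loading; technique: Fluo-4 NW calcium-flux fluorescence, kinetic read; evaluation: baseline-normalised fluorescence change ratio, B-scored; control set: plate-wise positive and negative controls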
RGS4 act = RGS4 potentiators or activators, primary screen, cell-based, HEK293 M3R inducible RGS4, calcium flux. carbachol calcium flux Fluo4; hits give low values. B-score at 10 µM. 310,000 compounds, 0.92% hits;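 active = B-score of the integrated calcium signal more than 4 SD below the library mean, with starting fluorescence not abnormally high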;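 note: negative B-score means reduced calcium response which marks RGS4 activation or potentiation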
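test system = M3R-expressing HEK293 line, RGS4 induced by doxycycline | probe or stimulus = carbachol at ECmax as muscarinic agonist stimulus | timing = dye loading 30 min 37 °C, buffer rest 30 min RT | signal = calcium dye Fluo4 fluorescence | evaluation = B score from integrated fluorescence ratio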
MrgX1 PAM = positive allosteric modulators of MrgX1, primary screen, HEK293 cells, Fluo-4 calcium flux; FDSS; hits give high values; B-score at 10 µM; AID 588675, 2011; 310,000 compounds, 0.63% hits;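 active = plate-corrected calcium response at least 3 library SD above typical, normal starting fluorescence, not activating the receptor alone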;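 note: compound read alongside a low EC10 to EC30 dose of BAM8-22 agonist; peak minus trough fluorescence over baseline measured at the second addition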
MrgX1 antag = antagonists of human MrgX1 receptor, primary screen, HEK293 cells, Fluo-4 calcium flux; 310,000 compounds, 1.3% hits; Mas-related G-protein coupled receptor member X1 (Homo sapiens), Q96LB2; BAM8-22 antagonism; hits give low values; B-score at 10 µM;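 active = calcium-response B-score plate-corrected more than 3 library SD below zero, starting fluorescence within 5 deviations, no agonist response on first addition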;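 note: peak minus trough fluorescence over baseline after final BAM8-22 challenge near maximal dose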
RGS4 block = RGS4 inhibitors, primary screen, cell-based, HEK293 M3R inducible RGS4, calcium flux; B-score at 10 µM; 310,000 compounds, 0.45% hits; Regulator of G-protein signaling 4 (Homo sapiens), P49798; Fluo-4 calcium flux; hits give high values; triggered by carbachol at its EC20; AID 463165, 2010;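 active = B-score, a plate-corrected calcium signal, over three deviations above library mean, with baseline fluorescence within five deviations of library mean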;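 note: RGS4 expression induced by doxycycline in cells with stable M3 receptor; B-score is computed from the integrated fluorescence ratio over baseline after carbachol; higher B-score means a larger calcium signal and so more RGS4 inhibition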
Target sequence (P49798 whole entry, looked up): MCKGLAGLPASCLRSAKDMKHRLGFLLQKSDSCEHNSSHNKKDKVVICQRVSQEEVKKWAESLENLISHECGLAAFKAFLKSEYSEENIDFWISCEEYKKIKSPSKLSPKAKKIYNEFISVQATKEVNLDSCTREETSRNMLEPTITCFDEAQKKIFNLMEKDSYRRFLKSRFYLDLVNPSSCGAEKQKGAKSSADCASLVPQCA
MrgX1 ant reconf = MrgX1 receptor antagonists, duplicate retest, confirmation, HEK293 cells, Fluo-4 calcium flux; shares compounds with MrgX1 antag; BAM8-22 calcium flux; hits give low values; remaining BAM8-22 calcium response % of control (hits give low values), % at 10 µM; 2,300 compounds, 19% hits; AID 602420, 2012;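 active = remaining agonist calcium response no higher than 100% minus 3 SD of agonist-only control wells, with starting fluorescence near control levels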;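 note: agonist BAM8-22 given at a near maximal EC90 to ECmax level; peak minus minimum fluorescence divided by baseline after agonist addition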
HEK293 Ca flux = nonspecific calcium signal in parental HEK293, confirmation, counter-screen for MrgX1 antagonist project, parental HEK293 cells, Fluo-4 calcium flux; shares compounds with MrgX1 antag; Fluo-4 calcium fluorescence, FDSS; fluorescence ratio F(max-min)/F0 at 10 µM; 4,000 compounds, 2% hits; AID 624111, 2012;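 active = duplicate-averaged calcium fluorescence ratio at least three times the standard deviation of buffer wells, a nonspecific response in parental cells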
HEK293 Ca counter = calcium response in parental HEK293 cells, primary screen, counter-screen for MrgX1 allosteric activator project, cell-based, Fluo-4 calcium flux, duplicate; shares compounds with MrgX1 antag; Fluo-4 fluorescence ratio; hits give high values; fluorescence ratio F(max-min)/F0 at 10 µM; 4,000 compounds, 0.4% hits;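 active = calcium fluorescence ratio, averaged over duplicates, at least 3 SD of the buffer-well ratio, meaning a nonspecific response in receptor-free cells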;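 note: untransfected parental HEK293 lacking MrgX1 used as counterscreen for MrgX1 allosteric activators; fluorescence change taken during the second addition on a kinetic imager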
HEK293 Ca cntr2 = calcium response in parental HEK293 cells, primary screen, counter-screen for MrgX1 agonist project, cell-based, Fluo-4 calcium flux, duplicate, agonist mode; fluorescence ratio F(max-min)/F0 at 10 µM; AID 624115, 2012; Fluo-4 calcium fluorescence (FDSS); hits give high values; 4,000 compounds, 8.7% hits; shares compounds with MrgX1 antag;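 active = calcium fluorescence ratio at least three times the spread of buffer wells, meaning a non-specific response in parental cells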
Hits are given with their value; i = inactive; nt = no result given.

SMILES	MrgX1 agonist	RGS4 act	MrgX1 PAM	MrgX1 antag	RGS4 block	MrgX1 ant reconf	HEK293 Ca flux	HEK293 Ca counter	HEK293 Ca cntr2
FC(F)(F)c1cccc(NC(=S)NCc2ccccc2)c1	i	i	i	-5.4	i	i	i	i	58
COc1ccc(C(=O)N=C2SC3CS(=O)(=O)CC3N2c2ccc(C(C)=O)cc2)cc1 (stereo not drawn)	i	i	i	i	i	nt	nt	nt	nt
CC(=O)c1cc(C#N)c(N2CCOCC2)nc1C	i	i	i	-4.59	i	i	i	i	i
CCNC(=S)NCc1ccco1	i	i	i	-6.2	i	i	i	i	i
Cc1nn(-c2ccccc2)nc1C(=O)Nc1ccc2c(c1)OCCO2	i	i	i	-12	i	i	i	i	i
CCOc1nc(Nc2ccc(OC)cc2)nc(OCC)n1	i	i	i	i	i	nt	nt	nt	nt
Cc1sc2ncn(CCC(=O)O)c(=O)c2c1C	i	i	i	i	i	nt	nt	nt	nt
CN(C)C(CNC(=O)CCc1nc2sc3c(c2c(=O)[nH]1)CCCC3)c1ccccc1 (stereo not drawn)	i	i	i	-6.5	i	i	i	i	i
COCCN1Cc2cccc(C(=O)Nc3cccnc3)c2C1=O	i	nt	i	i	nt	nt	nt	nt	nt
CCS(=O)(=O)N1CCC(NC(=O)C(Cc2cccc(OC)c2OC)NC(C)=O)CC1 (stereo not drawn)	nt	i	nt	nt	i	nt	nt	nt	nt
Cc1nn(C)c(Cl)c1CN1CCN(C2CCCC2)C(CCO)C1 (stereo not drawn)	i	i	i	-11	i	i	i	i	i
CC(=O)NC(CC(=O)N(C)Cc1cccc(Cl)c1Cl)c1ccccc1 (stereo not drawn)	i	i	i	i	i	nt	nt	nt	nt
Cn1cc(/C=C2\SC(=S)N(NC(=O)c3ccccc3Cl)C2=O)c2ccccc21	i	nt	i	i	nt	nt	nt	nt	nt
COc1ccc(-c2csc(/C(C#N)=C\c3ccc(O)c([N+](=O)[O-])c3)n2)cc1OC	i	i	i	-11	i	41%	i	i	i
CN(C)CCC(Oc1ccccc1OCc1ccccc1)c1ccccc1 (stereo not drawn)	i	i	i	i	i	nt	nt	nt	nt
CCOc1cc(C#N)ccc1OCC(=O)N1CCc2ccccc2C1	i	i	i	i	i	nt	nt	nt	nt
Oc1c(C=Nc2cccnc2)sc2ccccc12	i	i	i	-4.9	i	i	i	i	i
CC1(C)Cc2nc(N3CCOCC3)c(C#N)cc2CO1	i	i	i	-6.1	i	i	i	i	i
CCOC(=O)C1CCN(C(=O)CCc2ccccc2)CC1	i	i	i	-7.9	i	i	i	i	i
Nc1ccc(-c2nc(-c3ccccc3)nc3ccccc23)cc1	i	i	i	i	i	nt	nt	nt	nt
Cc1nc2sc3c(c2c(=O)o1)CC(C)(C)OC3	i	i	i	-6.1	i	i	i	i	i
CCOC(=O)c1ccccc1NC(=O)c1ccc(N(C)S(C)(=O)=O)cc1	i	i	i	i	i	nt	nt	nt	nt
O=C(Cc1c(F)cccc1Cl)Nc1ccon1	i	i	i	-6.5	i	i	i	i	i
OC(CCN1CCCCC1)(c1ccccc1)c1ccccc1	i	i	i	-7.15	i	i	i	i	i
Cc1ccc(-n2nnnc2CSc2nnc(-c3ccc(O)cc3)o2)cc1	i	i	i	i	i	nt	nt	nt	nt
SMILES	MrgX1 agonist	RGS4 act	MrgX1 PAM	MrgX1 antag	RGS4 block	MrgX1 ant reconf	HEK293 Ca flux	HEK293 Ca counter	HEK293 Ca cntr2
COc1ccc(C)cc1NC(=O)c1ccc(NS(=O)(=O)c2cccs2)cc1	i	i	i	i	i	nt	nt	nt	nt
Cc1ccccc1C(=O)Nc1cccc(-c2ccc(N3CCOCC3)nn2)c1	i	i	i	-5	i	i	i	i	i
Cc1ccc(C(=O)NCc2ccco2)cc1S(=O)(=O)N1CCCCC1	i	i	i	-6.7	i	i	i	i	i
O=C(NC1=NCCS1)c1ccc(Cl)c(S(=O)(=O)N2CCc3ccccc32)c1	i	i	i	i	i	nt	nt	nt	nt
O=C1c2ccncc2C(=O)N1CO	i	i	i	-5	i	85%	i	i	i
CC[C@H](C)[C@@H](C(=O)NCCCCCCCCCCC(=O)N1CCN(C(=O)OC(C)(C)C)CC1)n1cc(CCCCCNC(=O)OC(C)(C)C)nn1	i	nt	i	-13	nt	44%	i	i	i
COc1cc2cc(CN(Cc3cccnc3)C(=O)Nc3ccccc3F)c(=O)[nH]c2cc1OC	i	i	i	i	i	nt	nt	nt	nt
Cn1c(=O)c2c(ncn2CCN(CCO)Cc2ccccc2)n(C)c1=O	i	i	i	-6.7	i	81%	i	i	i
S=c1[nH]nc(-c2cccc(Cl)c2)n1Cc1ccccc1	i	i	i	i	i	nt	nt	nt	nt
CC(C)Oc1ccc(C(=O)NCc2cccs2)cc1	i	i	i	i	i	nt	nt	nt	nt
CC(C)(C)NC(=O)CSC(=Nc1ccc(F)cc1)NC#N	i	i	i	i	i	nt	nt	nt	nt
Cc1cccc(-n2ccnc2SCC(=O)Nc2nnc(C)s2)c1	i	i	i	-7.72	i	i	i	i	i
Nc1ncc2c(n1)-c1ccccc1CC2	i	i	i	-4.8	i	i	i	i	i
Cc1ccc(CNC(=O)N[C@@H](Cc2ccccc2)C(=O)O)cc1	i	i	i	-7.17	i	i	i	i	i
